Assay results from ChEMBL document CHEMBL1121573, “2-(Aminomethyl)phenols, a new class of saluretic agents. 1. Effects of nuclear substitution” (J Med Chem, 1980).

system: Canis familiaris; assay: Compound administered intravenously was evaluated for salidiuretic activity measured as sodium ion excretion in Dog; Value ranges from 600-799; format: ADME, organism-based, Canis lupus familiaris, Urine; settings: in vivo, iv
Outline: (§1)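 Conditioned female mongrel dogs, postabsorptive, water-loaded (500 mL po) 1 h before sodium pentobarbital anesthesia (30 mg/kg iv). Bladder catheter; creatinine 4 g sc; phosphate–mannitol buffer pH 7.4 infused (3.0 mL/min) throughout. […] Urine Na+ measured; response scored 0–6.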

Diuretic activity	Compound
600	Cc1c(C)c(Cl)c(O)c(CN)c1C.Cl
600	Cc1c(C)c(Cl)c(C)c(CN)c1O.Cl
600	Cc1cc(C(C)(C)C)cc(CN)c1O.Cl

system: Rattus norvegicus; assay: Compound administered orally at a dose of 1 mg/kg was evaluated for salidiuretic activity measured as sodium ion excretion in Rat; settings: in vivo, po

Diuretic activity	Compound
1	Cc1cc(C)c(CN)c(O)c1.Cl
0.7	COc1c(Cl)c(OC)c(CN)c(O)c1Br.Cl
0.7	CSc1cc(C(C)(C)C)cc(CN)c1O.Cl
0.7	Br.Cc1c(C)c(CN)c(O)c(Cl)c1Cl
0.7	CC(C)c1cc(I)c(O)c(CN)c1.Cl

system: Rattus norvegicus; assay: Compound administered orally at a dose of 81 mg/kg was evaluated for salidiuretic activity measured as sodium ion excretion in Rat; format: ADME, organism-based, Urine; set-up: dose 81 mg/kg, route oral; unit not given beside the values; settings: in vivo, po
Outline: (§2)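 Female Charles-River rats (150–170 g), overnight on sugar diet with water ad libitum. Compound dissolved in DMF, diluted with water containing Tween 80 (final 4% DMF), given po in 5.0 mL; concurrent vehicle placebo. Three rats per metabolism cage; 0–5 h urine analysed for Na+, K+, Cl-. Values: mequiv × 100 per cage, geometric means of three cages per dose; scored 0–6 by Na+.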

Diuretic activity	Compound
< 0.3	Cc1cc(C)c(CN)c(O)c1.Cl

system: Canis familiaris; assay: Compound administered intravenously at a dose of 5 mg/kg was evaluated for salidiuretic activity measured as sodium ion excretion in Dog; Value ranges from 600-799; format: ADME, organism-based, Canis lupus familiaris, Urine; set-up: dose 5 mg/kg, route intravenous; unit not given beside the values; settings: in vivo, iv; outline: as §1

Diuretic activity	Compound
600	COc1c(Cl)c(OC)c(CN)c(O)c1Br.Cl
600	CSc1cc(C(C)(C)C)cc(CN)c1O.Cl
600	Br.Cc1c(C)c(CN)c(O)c(Cl)c1Cl
600	CC(C)c1cc(I)c(O)c(CN)c1.Cl

system: not listed separately; assay: Compound administered orally at a dose of 5 mg/kg was evaluated for salidiuretic activity measured as sodium ion excretion in Rat; format: organism-based; set-up: dose 5 mg/kg; settings: Urine; outline: as §2

Compound	Diuretic activity
COc1c(Cl)c(OC)c(CN)c(O)c1Br.Cl	2.6
CSc1cc(C(C)(C)C)cc(CN)c1O.Cl	2.6
Br.Cc1c(C)c(CN)c(O)c(Cl)c1Cl	2.6
CC(C)c1cc(I)c(O)c(CN)c1.Cl	2.6

system: not listed separately; assay: Evaluated for salidiuretic activity measured as sodium ion excretion in Rat, administered orally at a dose of 16.5 mg/kg; format: organism-based; set-up: dose 16.5 mg/kg; settings: Urine; outline: as §2

Compound	Diuretic activity
COc1c(Cl)c(OC)c(CN)c(O)c1Br.Cl	3.3
CSc1cc(C(C)(C)C)cc(CN)c1O.Cl	3.3
Br.Cc1c(C)c(CN)c(O)c(Cl)c1Cl	3.3
CC(C)c1cc(I)c(O)c(CN)c1.Cl	3.3

system: Canis familiaris; assay: Compound administered intravenously at a dose of 5 mg/kg was evaluated for salidiuretic activity measured as sodium ion excretion in Dog; Value ranges from 0-99; format: ADME, organism-based, Canis lupus familiaris, Urine; set-up: dose 5 mg/kg, route intravenous; settings: in vivo, iv; outline: as §1

Diuretic activity	Compound
0	Cc1cc(C)c(CN)c(O)c1.Cl

system: Rattus norvegicus; assay: Evaluated for salidiuretic activity measured as sodium ion excretion in Rat, administered orally at a dose of 50 mg/kg; format: functional, Urine; set-up: unit not given beside the values; settings: route oral; outline: as §2

Compound	Diuretic activity
Cc1cc(C)c(CN)c(O)c1.Cl	<0.2
COc1c(Cl)c(OC)c(CN)c(O)c1Br.Cl	3.6
CSc1cc(C(C)(C)C)cc(CN)c1O.Cl	3.6
Br.Cc1c(C)c(CN)c(O)c(Cl)c1Cl	3.6
CC(C)c1cc(I)c(O)c(CN)c1.Cl	3.6
